In ChEMBL document CHEMBL3526105, “Cytochrome P450-mediated oxidative metabolism of abused synthetic cannabinoids found in K2/Spice: identification of novel cannabinoid receptor ligands” (Drug Metab Dispos, 2012) one finds Drug metabolism, Activity and Ki data, which are given here for one molecule.

For orientation: Ki means a dissociation constant, usually derived from enzyme kinetics or from competition with a known ligand. The low end stands for higher affinity, the high end for lower affinity.

Calls of active or inactive are those of the source. The rule behind the calls is not given here.

The target of data set [1] is T1, Cytochrome P450 2E1 (Homo sapiens, UniProt P05181). Nature of the data set: Drug metabolism assessed as human recombinant CYP2E1-mediated (1-(4-hydroxypentyl)-1H-indol-3-yl)(naphthalen-1-yl)methanone formation at 10 uM after 90 mins by LC-MS/MS analysis. Format: ADME. The settings on record: recombinant enzyme, 1.5 h. Put shortly:
(§1)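 Recombinant human CYP2E1 or CYP3A4 (2 pmol) incubated with substrate at 10 μM final, dried from ethanol. Buffer 0.1 M KPO4 pH 7.4 with NADPH-regenerating system, which starts the reaction. 90 min at 37°C, triplicate, with no-substrate, no-protein and no-NADPH controls. Stopped with ethanol, centrifuged, and metabolites quantified by LC-MS/MS.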

The subject of data set [2] is Liver microsome. Nature of the data set: Drug metabolism in human liver microsomes assessed as (6-hydroxy-1-pentyl-1H-indol-3-yl)(naphthalen-1-yl)methanone formation at 10 uM after 20 mins by LC-MS/MS analysis. Format: ADME. The method, boiled down:
(§2)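 Pooled human liver microsomes (75 μg) incubated with 10 μM substrate in 0.1 M KPO4 pH 7.4 with NADPH-regenerating system at 37°C. Reaction stopped with ethanol, centrifuged. Analytes quantified by positive-ESI LC-MS/MS against standards matrix-matched in reaction mixture, with confirmation by SRM-triggered enhanced product ion spectra library matching.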
Background: Microsomes from liver hold many membrane-bound enzymes, among them those of drug oxidation.

Data set [3] deals with T2, Cytochrome P450 3A4 (Homo sapiens, UniProt P08684). Nature of the data set: Drug metabolism assessed as human recombinant CYP3A4-mediated 5-(3-(1-naphthoyl)-1H-indol-1-yl)pentanoic acid formation at 10 uM after 90 mins by LC-MS/MS analysis. Format: ADME. The settings on record: recombinant enzyme, 1.5 h. Put shortly: as §1
T2 sequence (P08684 whole entry): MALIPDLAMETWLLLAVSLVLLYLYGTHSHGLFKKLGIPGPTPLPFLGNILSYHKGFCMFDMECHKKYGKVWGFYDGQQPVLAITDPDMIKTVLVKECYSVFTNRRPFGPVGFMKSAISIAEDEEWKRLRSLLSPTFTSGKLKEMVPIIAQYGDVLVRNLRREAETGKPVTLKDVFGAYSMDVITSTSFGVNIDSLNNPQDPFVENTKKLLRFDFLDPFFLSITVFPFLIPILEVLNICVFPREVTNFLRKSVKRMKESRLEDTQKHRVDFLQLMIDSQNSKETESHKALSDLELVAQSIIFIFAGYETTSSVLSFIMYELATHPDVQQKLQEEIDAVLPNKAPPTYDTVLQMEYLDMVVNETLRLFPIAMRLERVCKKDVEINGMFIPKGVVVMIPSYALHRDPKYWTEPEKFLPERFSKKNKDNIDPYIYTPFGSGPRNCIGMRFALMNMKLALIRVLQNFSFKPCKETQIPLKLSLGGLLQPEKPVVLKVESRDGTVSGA
Data set [4] has as its system Liver microsome. The data set is described as follows: Drug metabolism in human liver microsomes assessed as (7-hydroxy-1-pentyl-1H-indol-3-yl)(naphthalen-1-yl)methanone formation at 10 uM after 20 mins by LC-MS/MS analysis. Format: ADME. Put shortly: as §2
Data set [5] concerns the target T1, Cytochrome P450 2E1. Nature of the data set: Drug metabolism assessed as human recombinant CYP2E1-mediated 5-(3-(1-naphthoyl)-1H-indol-1-yl)pentanoic acid formation at 10 uM after 90 mins by LC-MS/MS analysis. Format: ADME. The conditions noted are these: recombinant enzyme, 1.5 h. Put shortly:
as §1

In data set [6] the target is T1, Cytochrome P450 2E1. The data set is described as follows: Drug metabolism assessed as human recombinant CYP2E1-mediated (1-(5-hydroxypentyl)-1H-indol-3-yl)(naphthalen-1-yl)methanone formation at 10 uM after 90 mins by LC-MS/MS analysis. Format: ADME. The conditions noted are these: recombinant enzyme, 1.5 h. Put shortly: as §1
The nature of data set [7]: Drug metabolism in human urine assessed as (1-(5-hydroxypentyl)-1H-indol-3-yl)(naphthalen-1-yl)methanone formation by LC-MS/MS analysis. It counts as ADME, tissue-based. The method, boiled down: (§3)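 Urine from suspected users (40 μl) incubated with or without β-glucuronidase (1.6 U/μl final) in 0.1 M sodium acetate pH 5.0, 60 min at 37°C with shaking. Analysed by positive-ESI LC-MS/MS against standards matrix-matched in blank pooled human urine, with confirmation by enhanced product ion spectra.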

The nature of data set [8]: Drug metabolism in human urine assessed as 5-(3-(1-naphthoyl)-1H-indol-1-yl)pentanoic acid formation by LC-MS/MS analysis. It counts as ADME, tissue-based. Put shortly:
as §3

Data set [9] deals with T2, Cytochrome P450 3A4. Nature of the data set: Drug metabolism assessed as human recombinant CYP3A4-mediated (1-(4-hydroxypentyl)-1H-indol-3-yl)(naphthalen-1-yl)methanone formation at 10 uM after 90 mins by LC-MS/MS analysis. The settings on record: recombinant enzyme, 1.5 h. It counts as ADME. The method, boiled down:
as §1

Data set [10] deals with Cytochrome b5 (Homo sapiens, UniProt P00167). The data set is described as follows: Drug metabolism assessed as cytochrome b5 (unknown origin)-mediated (5-hydroxy-1-pentyl-1H-indol-3-yl)(naphthalen-1-yl)methanone formation at 10 uM after 90 mins by LC-MS/MS analysis in presence of oxidoreductase. It counts as ADME. The conditions noted are these: 1.5 h.
Sequence of Cytochrome b5 (P00167 whole entry): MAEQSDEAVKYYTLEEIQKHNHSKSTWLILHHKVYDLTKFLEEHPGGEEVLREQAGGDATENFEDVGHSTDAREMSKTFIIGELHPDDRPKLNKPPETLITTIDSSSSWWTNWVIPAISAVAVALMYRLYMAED
In data set [11] the target is Cannabinoid receptor 1 (Mus musculus) (UniProt P47746). Nature of the data set: Activation of CB1 receptor in B6SJL mouse brain membrane assessed as [35S]-GTPgammaS binding at 10 uM after 30 mins by liquid scintillation spectrophotometric analysis. It counts as functional, cell membranes. The method, boiled down:
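Mouse brain membrane homogenate (25 μg; whole B6SJL brains, pooled, Dounce-homogenised, spun 40,000g three times). Incubated with […], 0.1 nM [35S]GTPγS in 20 mM HEPES, 10 mM MgCl2, 100 mM NaCl, 20 U/l adenosine deaminase, 0.05% BSA, 30 min at 30°C, triplicate. Nonspecific binding with 10 μM unlabelled GTPγS. Stopped by GF/B filtration; filters counted by scintillation.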
For orientation: GTPγS is a poorly hydrolysed GTP analogue; its binding reports G protein activation.

Data set [12] has as its target Cannabinoid receptor 1 (Mus musculus, UniProt P47746). The data set is described as follows: Displacement of [3H]CP-55,940 from CB1 receptor in B6SJL mouse brain membrane after 90 mins by liquid scintillation spectrophotometric analysis. Format: cell membranes. Put shortly:
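B6SJL mouse brain membranes (50 μg) with 0.2 nM [3H]CP-55,940 and competitor at 0.1 nM–10 μM. Buffer 5 mM MgCl2, 50 mM Tris, 0.05% BSA; 90 min at room temperature, triplicate. Nonspecific binding set with 10 μM WIN-55,212-2. Filtered on GF/B, washed with Tris/BSA, counted by scintillation. Specific binding given as % of vehicle.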
(In general: In a radioligand displacement assay an active substance lowers the binding of a labelled ligand.)

Data set [13] in a line: Drug metabolism in human urine assessed as (1-(4-hydroxypentyl)-1H-indol-3-yl)(naphthalen-1-yl)methanone formation by LC-MS/MS analysis. It counts as ADME, tissue-based. Put shortly:
as §3

Data set [14] relates to Liver microsome. The data set is described as follows: Drug metabolism in human liver microsomes assessed as (5-hydroxy-1-pentyl-1H-indol-3-yl)(naphthalen-1-yl)methanone formation at 10 uM after 20 mins by LC-MS/MS analysis. It counts as ADME. Put shortly: as §2
Data set [15] has as its target T2, Cytochrome P450 3A4. The data set is described as follows: Drug metabolism assessed as human recombinant CYP3A4-mediated (1-(5-hydroxypentyl)-1H-indol-3-yl)(naphthalen-1-yl)methanone formation at 10 uM after 90 mins by LC-MS/MS analysis. The conditions noted are these: recombinant enzyme, 1.5 h. It counts as ADME. Put shortly: as §1
In data set [16] the target is Cannabinoid receptor 1 (Mus musculus) (UniProt P47746). The data set is described as follows: Activation of CB1 receptor in B6SJL mouse brain membrane assessed as [35S]-GTPgammaS binding at 10 uM after 30 mins by liquid scintillation spectrophotometric analysis in presence of O-2050. It counts as functional, cell membranes.
Sequence of Cannabinoid receptor 1 (Mus musculus) (P47746 whole entry): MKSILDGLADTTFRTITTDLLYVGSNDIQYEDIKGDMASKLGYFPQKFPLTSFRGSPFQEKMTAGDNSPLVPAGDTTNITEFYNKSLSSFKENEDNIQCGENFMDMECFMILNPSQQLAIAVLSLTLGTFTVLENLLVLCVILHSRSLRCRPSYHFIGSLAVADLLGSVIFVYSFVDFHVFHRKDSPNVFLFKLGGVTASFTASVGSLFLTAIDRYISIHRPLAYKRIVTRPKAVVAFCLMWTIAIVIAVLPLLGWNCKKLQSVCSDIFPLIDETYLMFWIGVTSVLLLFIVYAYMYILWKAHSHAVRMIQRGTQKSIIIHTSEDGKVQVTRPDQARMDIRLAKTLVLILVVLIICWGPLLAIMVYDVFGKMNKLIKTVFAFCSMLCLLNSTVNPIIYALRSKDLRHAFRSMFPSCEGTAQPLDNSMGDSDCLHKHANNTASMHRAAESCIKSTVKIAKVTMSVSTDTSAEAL

T1 sequence (P05181 whole entry): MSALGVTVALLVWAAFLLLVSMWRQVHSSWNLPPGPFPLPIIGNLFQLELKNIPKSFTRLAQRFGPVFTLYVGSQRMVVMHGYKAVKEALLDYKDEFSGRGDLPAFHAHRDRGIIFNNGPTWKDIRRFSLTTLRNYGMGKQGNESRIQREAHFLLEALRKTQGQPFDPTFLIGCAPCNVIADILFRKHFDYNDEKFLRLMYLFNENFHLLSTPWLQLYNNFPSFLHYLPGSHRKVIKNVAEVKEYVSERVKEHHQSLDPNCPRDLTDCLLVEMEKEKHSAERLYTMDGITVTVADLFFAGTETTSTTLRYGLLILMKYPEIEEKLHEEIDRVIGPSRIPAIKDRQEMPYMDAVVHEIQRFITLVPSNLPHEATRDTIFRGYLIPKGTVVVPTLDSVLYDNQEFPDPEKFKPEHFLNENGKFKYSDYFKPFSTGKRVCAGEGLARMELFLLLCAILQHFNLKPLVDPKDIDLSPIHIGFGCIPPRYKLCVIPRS
Sequence of Cannabinoid receptor 1 (P47746 whole entry): as the sequence (P47746 whole entry) above

In the case of `CCCCCn1cc(C(=O)c2cccc3ccccc23)c2ccccc21`, the Drug metabolism result in data set [1] is “metabolite_not_detected”; in data set [2], “metabolite_detected”; in [3] it was “metabolite_not_detected”; in [4], “metabolite_detected”; in data set [5], “metabolite_not_detected”; in data set [6], “metabolite_not_detected”. Also, the Drug metabolism result in data set [7] is on record as “metabolite_detected”; in data set [8], “metabolite_detected”; in data set [9], “metabolite_not_detected”; in data set [10], “metabolite_detected”; in data set [13], “metabolite_detected”; in data set [14], “metabolite_detected”. Moreover, in data set [15], the Drug metabolism result is “metabolite_not_detected”. Besides, in [11], the outcome was Active. This molecule returned a Ki in data set [12] of 1.3 nM. In data set [16], the outcome was inactive.
